# Results taken from ChEMBL document CHEMBL1148008, “Antimicrobial and cytotoxic activity of agelasine and agelasimine analogs” (Bioorg Med Chem, 2007).
# System: Mycobacterium tuberculosis
# Experiment: Antimicrobial activity against Mycobacterium tuberculosis after 20 hrs by broth microdilution method
# Assay type: functional
# Settings: not given
row,Compound,MIC
1,CC(C)=CCC/C(C)=C/CC/C(C)=C/CC/C(C)=C/Cn1cnc2ncnc(N)c21,1.56 µg/mL
2,CC(C)=CCC/C(C)=C/CC/C(C)=C/CC/C(C)=C/C[n+]1cn(C)c2nc[nH]/c(=N\OCc3ccccc3)c21,3.13 µg/mL
3,CO/N=c1\[nH]cnc2c1[n+](C/C=C(\C)CC/C=C(/C)CCC=C(C)C)cn2C,3.13 µg/mL
4,CC(C)=CCC/C(C)=C\CC/C(C)=C/C[n+]1cn(C)c2nc[nH]/c(=N\OCc3ccccc3)c21,3.13 µg/mL
5,CC(C)=CCC/C(C)=C/CC/C(C)=C/CC/C(C)=C/C[n+]1cn(C)c2nc[nH]/c(=N\OC(C)(C)C)c21,3.13 µg/mL
6,CC(C)=CCC/C(C)=C/CC/C(C)=C/CC/C(C)=C/Cn1cnc2c1C(=N)N(C)CN2C,3.13 µg/mL

# System: Bacteroides thetaiotaomicron
# Experiment: Antibacterial activity against Bacteroides thetaiotaomicron after 20 hrs by broth microdilution method
# Assay type: functional
# Settings: not given
row,Compound,MIC
1,CC(C)=CCC/C(C)=C/CC/C(C)=C/CC/C(C)=C/C[n+]1cn(C)c2nc[nH]/c(=N\OCc3ccccc3)c21,16 µg/mL
2,CO/N=c1\[nH]cnc2c1[n+](C/C=C(\C)CC/C=C(/C)CCC=C(C)C)cn2C,16 µg/mL
3,CC(C)=CCC/C(C)=C\CC/C(C)=C/C[n+]1cn(C)c2nc[nH]/c(=N\OCc3ccccc3)c21,4 µg/mL
4,Cc1ncc([N+](=O)[O-])n1CCO [METRONIDAZOLE],1 µg/mL
5,Cn1c[n+](Cc2ccccc2)c2c(N)ncnc21.[Cl-],> 32 µg/mL

# System: ACHN
# Experiment: Cytotoxicity against ACHN cells
# Assay type: functional, cell-based
# Settings: Homo sapiens
# In short: (§1)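 Fluorometric microculture cytotoxicity assay (FMCA) read-out; IC50 values reported.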
row,Compound,IC50
1,CC(C)=CCC/C(C)=C/CC/C(C)=C/CC/C(C)=C/Cn1cnc2ncnc(N)c21,7.24 µM
2,CC(C)=CCC/C(C)=C/CC/C(C)=C/CC/C(C)=C/C[n+]1cn(C)c2nc[nH]/c(=N\OCc3ccccc3)c21,20.9 µM
3,CO/N=c1\[nH]cnc2c1[n+](C/C=C(\C)CC/C=C(/C)CCC=C(C)C)cn2C,28.7 µM
4,CC(C)=CCC/C(C)=C\CC/C(C)=C/C[n+]1cn(C)c2nc[nH]/c(=N\OCc3ccccc3)c21,25.2 µM
5,CC(C)=CCC/C(C)=C/CC/C(C)=C/CC/C(C)=C/C[n+]1cn(C)c2nc[nH]/c(=N\OC(C)(C)C)c21,8.4 µM
6,Cn1c[n+](Cc2ccccc2)c2c(N)ncnc21.[Cl-],> 80 µM
7,CC(C)=CCC/C(C)=C/CC/C(C)=C/CC/C(C)=C/C[n+]1cn(C)c2ncnc(N)c21,20.3 µM
8,CC(C)=CCC/C(C)=C/CC/C(C)=C/CC/C(C)=C/Cn1cnc2c1C(=N)N(C)CN2C,5.16 µM
9,CC(C)=CCC/C(C)=C/CC/C(C)=C/CC/C(C)=C/Cn1cnc2c1c(=N)ncn2C,12.3 µM

# System: Bacteroides fragilis
# Experiment: Antibacterial activity against Bacteroides fragilis after 20 hrs by broth microdilution method
# Assay type: functional
# Settings: not given
row,Compound,MIC
1,CC(C)=CCC/C(C)=C/CC/C(C)=C/CC/C(C)=C/C[n+]1cn(C)c2nc[nH]/c(=N\OCc3ccccc3)c21,8 µg/mL
2,CO/N=c1\[nH]cnc2c1[n+](C/C=C(\C)CC/C=C(/C)CCC=C(C)C)cn2C,32 µg/mL
3,CC(C)=CCC/C(C)=C\CC/C(C)=C/C[n+]1cn(C)c2nc[nH]/c(=N\OCc3ccccc3)c21,4 µg/mL
4,Cc1ncc([N+](=O)[O-])n1CCO [METRONIDAZOLE],0.5 µg/mL
5,Cn1c[n+](Cc2ccccc2)c2c(N)ncnc21.[Cl-],> 32 µg/mL

# System: Pichia kudriavzevii
# Experiment: Antifungal activity against Candida krusei ATCC 6258
# Assay type: functional
# Settings: not given
row,Compound,MIC
1,CC(C)=CCC/C(C)=C/CC/C(C)=C/CC/C(C)=C/Cn1cnc2ncnc(N)c21,> 16 µg/mL
2,CC(C)=CCC/C(C)=C/CC/C(C)=C/CC/C(C)=C/C[n+]1cn(C)c2nc[nH]/c(=N\OCc3ccccc3)c21,1 µg/mL
3,CC(C)=CCC/C(C)=C/CC/C(C)=C/CC/C(C)=C/C[n+]1cn(C)c2nc[nH]/c(=N\OC(C)(C)C)c21,2 µg/mL
4,CC(C)=CCC/C(C)=C/CC/C(C)=C/CC/C(C)=C/C[n+]1cn(C)c2ncnc(N)c21,> 16 µg/mL
5,CC(C)=CCC/C(C)=C/CC/C(C)=C/CC/C(C)=C/Cn1cnc2c1C(=N)N(C)CN2C,16 µg/mL
6,CC(C)=CCC/C(C)=C/CC/C(C)=C/CC/C(C)=C/Cn1cnc2c1c(=N)ncn2C,2 µg/mL

# System: Mycobacterium tuberculosis
# Experiment: Antimicrobial activity against Mycobacterium tuberculosis at 6.25 ug/mL after 20 hrs by broth microdilution method
# Assay type: functional
# Settings: not given
row,Compound,inhibition at 6.25 µg/mL
1,CC(C)=CCC/C(C)=C/CC/C(C)=C/CC/C(C)=C/Cn1cnc2ncnc(N)c21,99%
2,CC(C)=CCC/C(C)=C/CC/C(C)=C/CC/C(C)=C/C[n+]1cn(C)c2nc[nH]/c(=N\OCc3ccccc3)c21,99%
3,CO/N=c1\[nH]cnc2c1[n+](C/C=C(\C)CC/C=C(/C)CCC=C(C)C)cn2C,98%
4,CC(C)=CCC/C(C)=C\CC/C(C)=C/C[n+]1cn(C)c2nc[nH]/c(=N\OCc3ccccc3)c21,99%
5,CC(C)=CCC/C(C)=C/CC/C(C)=C/CC/C(C)=C/C[n+]1cn(C)c2nc[nH]/c(=N\OC(C)(C)C)c21,100%
6,Cn1c[n+](Cc2ccccc2)c2c(N)ncnc21.[Cl-],0%
7,CC(C)=CCC/C(C)=C/CC/C(C)=C/CC/C(C)=C/Cn1cnc2c1C(=N)N(C)CN2C,99%
8,CC(C)=CCC/C(C)=C/CC/C(C)=C/CC/C(C)=C/Cn1cnc2c1c(=N)ncn2C,84%

# System: not listed separately
# Experiment: Cytotoxicity against RPMI 8226/s cells
# Assay type: functional, cell-based
# Settings: Homo sapiens, RPMI8226/S
# In short: as §1
row,Compound,IC50
1,CC(C)=CCC/C(C)=C/CC/C(C)=C/CC/C(C)=C/Cn1cnc2ncnc(N)c21,2.78 µM
2,CC(C)=CCC/C(C)=C/CC/C(C)=C/CC/C(C)=C/C[n+]1cn(C)c2nc[nH]/c(=N\OCc3ccccc3)c21,8.24 µM
3,CO/N=c1\[nH]cnc2c1[n+](C/C=C(\C)CC/C=C(/C)CCC=C(C)C)cn2C,0.736 µM
4,CC(C)=CCC/C(C)=C\CC/C(C)=C/C[n+]1cn(C)c2nc[nH]/c(=N\OCc3ccccc3)c21,6.76 µM
5,CC(C)=CCC/C(C)=C/CC/C(C)=C/CC/C(C)=C/C[n+]1cn(C)c2nc[nH]/c(=N\OC(C)(C)C)c21,2.09 µM
6,Cn1c[n+](Cc2ccccc2)c2c(N)ncnc21.[Cl-],> 80 µM
7,CC(C)=CCC/C(C)=C/CC/C(C)=C/CC/C(C)=C/C[n+]1cn(C)c2ncnc(N)c21,2.79 µM
8,CC(C)=CCC/C(C)=C/CC/C(C)=C/CC/C(C)=C/Cn1cnc2c1C(=N)N(C)CN2C,2.51 µM
9,CC(C)=CCC/C(C)=C/CC/C(C)=C/CC/C(C)=C/Cn1cnc2c1c(=N)ncn2C,6.78 µM

# System: Staphylococcus aureus
# Experiment: Antibacterial activity against Staphylococcus aureus ATCC 25923 after 20 hrs by broth microdilution method
# Assay type: functional
# Settings: ATCC 25923, 20 h
# In short: (§2)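 Strains grown 24 h at 35 °C on tryptone-soya agar. Colonies suspended in saline to 0.5 McFarland, then diluted 1:10 in Mueller-Hinton broth (~10⁷ CFU/mL). Inoculum added to twofold dilutions in broth (final 0.125–32 µg/mL) in triplicate. Incubated aerobically at 35 °C for 20 h. MIC is the lowest concentration giving complete growth inhibition. Repeated at least once; gentamycin/streptomycin served as QC.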
row,Compound,MIC
1,CC(C)=CCC/C(C)=C/CC/C(C)=C/CC/C(C)=C/Cn1cnc2ncnc(N)c21,> 32 µg/mL
2,CC(C)=CCC/C(C)=C/CC/C(C)=C/CC/C(C)=C/C[n+]1cn(C)c2nc[nH]/c(=N\OCc3ccccc3)c21,6 µg/mL
3,CO/N=c1\[nH]cnc2c1[n+](C/C=C(\C)CC/C=C(/C)CCC=C(C)C)cn2C,6 µg/mL
4,CC(C)=CCC/C(C)=C\CC/C(C)=C/C[n+]1cn(C)c2nc[nH]/c(=N\OCc3ccccc3)c21,8 µg/mL
5,CC(C)=CCC/C(C)=C/CC/C(C)=C/CC/C(C)=C/C[n+]1cn(C)c2nc[nH]/c(=N\OC(C)(C)C)c21,24 µg/mL
6,Cn1c[n+](Cc2ccccc2)c2c(N)ncnc21.[Cl-],> 32 µg/mL
7,CC(C)=CCC/C(C)=C/CC/C(C)=C/CC/C(C)=C/C[n+]1cn(C)c2ncnc(N)c21,32 µg/mL
8,CC(C)=CCC/C(C)=C/CC/C(C)=C/CC/C(C)=C/Cn1cnc2c1C(=N)N(C)CN2C,16 µg/mL
9,CC(C)=CCC/C(C)=C/CC/C(C)=C/CC/C(C)=C/Cn1cnc2c1c(=N)ncn2C,4 µg/mL

# System: Escherichia coli
# Experiment: Antibacterial activity against Escherichia coli ATCC 25922 after 20 hrs by broth microdilution method
# Assay type: functional
# Settings: ATCC 25922, 20 h
# In short: as §2
row,Compound,MIC
1,CC(C)=CCC/C(C)=C/CC/C(C)=C/CC/C(C)=C/Cn1cnc2ncnc(N)c21,> 32 µg/mL
2,CC(C)=CCC/C(C)=C/CC/C(C)=C/CC/C(C)=C/C[n+]1cn(C)c2nc[nH]/c(=N\OCc3ccccc3)c21,> 32 µg/mL
3,CO/N=c1\[nH]cnc2c1[n+](C/C=C(\C)CC/C=C(/C)CCC=C(C)C)cn2C,16 µg/mL
4,CC(C)=CCC/C(C)=C\CC/C(C)=C/C[n+]1cn(C)c2nc[nH]/c(=N\OCc3ccccc3)c21,12 µg/mL
5,CC(C)=CCC/C(C)=C/CC/C(C)=C/CC/C(C)=C/C[n+]1cn(C)c2nc[nH]/c(=N\OC(C)(C)C)c21,> 32 µg/mL
6,Cn1c[n+](Cc2ccccc2)c2c(N)ncnc21.[Cl-],> 32 µg/mL
7,CC(C)=CCC/C(C)=C/CC/C(C)=C/CC/C(C)=C/C[n+]1cn(C)c2ncnc(N)c21,> 32 µg/mL
8,CC(C)=CCC/C(C)=C/CC/C(C)=C/CC/C(C)=C/Cn1cnc2c1C(=N)N(C)CN2C,> 32 µg/mL
9,CC(C)=CCC/C(C)=C/CC/C(C)=C/CC/C(C)=C/Cn1cnc2c1c(=N)ncn2C,8 µg/mL

# System: U-937/GTB
# Experiment: Cytotoxicity against U937 GTB cells
# Assay type: functional, cell-based
# Settings: Homo sapiens
# In short: as §1
row,Compound,IC50
1,CC(C)=CCC/C(C)=C/CC/C(C)=C/CC/C(C)=C/Cn1cnc2ncnc(N)c21,3.6 µM
2,CC(C)=CCC/C(C)=C/CC/C(C)=C/CC/C(C)=C/C[n+]1cn(C)c2nc[nH]/c(=N\OCc3ccccc3)c21,6.79 µM
3,CO/N=c1\[nH]cnc2c1[n+](C/C=C(\C)CC/C=C(/C)CCC=C(C)C)cn2C,1.4 µM
4,CC(C)=CCC/C(C)=C\CC/C(C)=C/C[n+]1cn(C)c2nc[nH]/c(=N\OCc3ccccc3)c21,7.55 µM
5,CC(C)=CCC/C(C)=C/CC/C(C)=C/CC/C(C)=C/C[n+]1cn(C)c2nc[nH]/c(=N\OC(C)(C)C)c21,4.87 µM
6,Cn1c[n+](Cc2ccccc2)c2c(N)ncnc21.[Cl-],> 80 µM
7,CC(C)=CCC/C(C)=C/CC/C(C)=C/CC/C(C)=C/C[n+]1cn(C)c2ncnc(N)c21,3.17 µM
8,CC(C)=CCC/C(C)=C/CC/C(C)=C/CC/C(C)=C/Cn1cnc2c1C(=N)N(C)CN2C,3.36 µM
9,CC(C)=CCC/C(C)=C/CC/C(C)=C/CC/C(C)=C/Cn1cnc2c1c(=N)ncn2C,6.4 µM

# System: not listed separately
# Experiment: Cytotoxicity against CEM/s cells
# Assay type: functional, cell-based
# Settings: Homo sapiens
# In short: as §1
row,Compound,IC50
1,CC(C)=CCC/C(C)=C/CC/C(C)=C/CC/C(C)=C/Cn1cnc2ncnc(N)c21,2.88 µM
2,CC(C)=CCC/C(C)=C/CC/C(C)=C/CC/C(C)=C/C[n+]1cn(C)c2nc[nH]/c(=N\OCc3ccccc3)c21,14 µM
3,CO/N=c1\[nH]cnc2c1[n+](C/C=C(\C)CC/C=C(/C)CCC=C(C)C)cn2C,1.23 µM
4,CC(C)=CCC/C(C)=C\CC/C(C)=C/C[n+]1cn(C)c2nc[nH]/c(=N\OCc3ccccc3)c21,10 µM
5,CC(C)=CCC/C(C)=C/CC/C(C)=C/CC/C(C)=C/C[n+]1cn(C)c2nc[nH]/c(=N\OC(C)(C)C)c21,3.86 µM
6,Cn1c[n+](Cc2ccccc2)c2c(N)ncnc21.[Cl-],> 80 µM
7,CC(C)=CCC/C(C)=C/CC/C(C)=C/CC/C(C)=C/C[n+]1cn(C)c2ncnc(N)c21,3.06 µM
8,CC(C)=CCC/C(C)=C/CC/C(C)=C/CC/C(C)=C/Cn1cnc2c1C(=N)N(C)CN2C,3.15 µM
9,CC(C)=CCC/C(C)=C/CC/C(C)=C/CC/C(C)=C/Cn1cnc2c1c(=N)ncn2C,7.77 µM
